# Test: Toxicity liver stage against HepG2, at 10uM
# Assay type: cell-based
# Set-up: test concentration 10 uM, cell line HepG2-A16-CD81EGFP
# Conditions: human, HepG2-A16-CD81EGFP cells; read-out: INHIBITION
# Summary of the method: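 Uninfected HepG2-A16-CD81EGFP cells, 3 × 10^3 per well, 1536-well, plated on prespotted compound at 10 μM final, parasite-free screening media added to match infected plates; puromycin 10 μM positive, DMSO 0.5% negative; run in parallel with 48 h PbLuc assay at 37 °C, 5% CO2; viability by CellTiter-Glo luminescence, normalized to controls.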
row,Compound,cytotoxicity at 10 µM
1,Cc1cc(C)n(-c2ccc3nnc(C)n3n2)n1,17.8%
2,CCc1ccc(OCCn2cccn2)cc1,8.95%
3,CCOc1ccc(C(=O)Nc2c(C)nc3cccc(C)n3c2=O)cc1,8.99%
4,COC(=O)CC(c1cccnc1)c1oc(C)cc(=O)c1O (stereo not drawn),-0.191%
5,NC(=O)c1nc(CC(=O)Nc2cccc(C(F)(F)F)c2)no1,0.493%
6,O=S(=O)(NCC1(c2cccs2)CCOCC1)c1ccc2c(c1)OCCO2,-1.64%
7,CC(C)NC(=O)C1CCC2(CCNCC2)C1 (stereo not drawn),7.18%
8,CC(=O)N1CCCC2(CCN(C(=O)c3nn(C)c4ccccc34)CC2)C1,2.26%
9,O=C(NCC1CC1)C1CCC2(CCN(C(=O)c3cccs3)CC2)O1 (stereo not drawn),-0.979%
10,Cn1cc(CN2C[C@@H]3OCCN(CC4CCCC4)[C@@H]3C2)cn1,-163%
11,O=S(=O)(c1ccc(F)cc1)N1CCCn2cnc(CN3CCCC3)c2C1,7.78%
12,O=C(Nc1ccccc1)C1CN(Cc2cccs2)CC12CCOCC2 (stereo not drawn),3.09%
13,COCCN1C(=O)C[C@@H]2[C@H]1CCN2C(=O)c1ccc[nH]1,-1.34%
14,CCOC(=O)CC(c1ccc(OC)cc1)c1c(O)n[nH]c1C (stereo not drawn),-0.244%
15,CC1=Nc2c(c(=O)[nH]n2C(C)C)C(c2cccs2)S1 (stereo not drawn),3.67%
16,Cc1cnc2c(c1NCc1ccncc1)c(=O)n(C)c(=O)n2C,-10.7%
17,COCCN1C[C@@H]2CN(c3ncccn3)C[C@@H]2C1=O,-11.9%
18,CCn1nc(C)c2ncnc(NCCn3cccn3)c21,7.73%
19,COc1c(C(=O)NCc2cccnc2)nnn1Cc1ccc(C)cc1,11.8%
20,CCC1(CC)CC(=O)N(CC(O)c2ccc(F)cc2)C1=O (stereo not drawn),-0.438%
21,CC(CN1CCOCC1)NC(=O)N1CCCC1 (stereo not drawn),0.651%

row,Compound,cytotoxicity at 10 µM
1,Cc1ccc(C)c(CN(CC(N)=O)C(C)C)c1,0.477%
2,COc1ccc(NCCC(=O)NCc2cccnc2N(C)C)cc1,-2.06%
3,CCNC(=O)NCc1ccc(-n2ccc(C(F)(F)F)n2)cc1,-4.7%
4,N#CC1(NC(=O)c2cc(Cl)c3c(c2)OCCCO3)CCC1,-8.42%
5,CC(C)N(CC(N)=O)Cc1c(Cl)ccc2cccnc12,11.8%
6,O=C(NCC1(O)CCOCC1)c1ccn(-c2ccccc2F)n1,-0.636%
7,Nc1nccnc1C(=O)NC1CCN(Cc2ccccc2)C1 (stereo not drawn),11.9%
8,NCC(CO)Cc1cccc(OC(F)(F)F)c1 (stereo not drawn),3.2%
9,CSc1ccc(NC(=O)Cn2cc(N)cn2)cc1,0.14%
10,c1ccc(-n2cncn2)c(CNCCn2cccn2)c1,-4.29%
11,CC(C)(C(=O)NCc1ccccc1F)n1cc(Br)cn1,0.296%
12,O=C(COCC1CC1)N1CCN(C(=O)Cc2ccccn2)CC1,10.3%
13,O=C(C1SCCc2sccc21)N1CCN(C2CC2)C(=O)C1 (stereo not drawn),3.24%
14,Cc1ccc(NC(=O)N2CCOC(C(N)=O)C2)cc1C(F)(F)F (stereo not drawn),-146%
15,COc1ccc(CNCCc2cc(F)cc3c2OCOC3)cc1OC,-6.9%
16,CC(C)OCCN1CCN(C(=O)c2cccc(-n3cccn3)n2)CC1,-3.88%
17,CCCS(=O)(=O)NC(=O)c1sc(C2CCCC2)nc1C,0.521%
18,CCN(C(=O)c1cc2c([nH]c1=O)CCCC2=O)C1CCCCC1,-4.07%
19,Cc1n[nH]cc1CNC(C(=O)N1CCCCC1)c1ccccc1 (stereo not drawn),8.37%
20,CCN(CC)S(=O)(=O)CCNC(=O)c1cc2cccc(F)c2o1,-3.12%
21,CCNC(=O)C1CCCN(Cn2nc(C(C)(C)C)ccc2=O)C1 (stereo not drawn),10.1%

row,Compound,cytotoxicity at 10 µM
1,CCc1sc(C(=O)Nc2cnn(CC(N)=O)c2)cc1C,-2.68%
2,Cn1cc(CNCCNc2ncc(Cl)cc2Cl)cn1,-6.42%
3,CN(Cc1ccc2c(c1)OCO2)C(=O)C1CC(c2cccc(F)c2)=NO1 (stereo not drawn),10.7%
4,COC(=O)CC1CN(Cc2c(Cl)ccc3cccnc23)CCO1 (stereo not drawn),8.36%
5,CS(=O)(=O)c1nnc(NC(=O)CCc2cccc(Cl)c2)[nH]1,-20.4%
6,CCN(CC1CN(CCc2ccccn2)CCO1)c1cccnn1 (stereo not drawn),-6%
7,CC(=O)N(C)CC(=O)Nc1cccc(N2CCN(CC3CC3)CC2)c1,1.75%
8,Cc1ccc2c(c1)OCCCC2NCc1nnc2n1CCCCC2 (stereo not drawn),-7.89%
9,CN(Cc1cccc(Cl)c1)S(=O)(=O)N1CCOCC1,-8.2%
10,COCCn1c2c(ccc1=O)CCN(C(=O)Cc1cccs1)CC2,1.44%
11,CC(C)CCNC(=O)C(c1cccc(F)c1)N(C)C (stereo not drawn),-5.77%
12,COc1cc(CN2CCCC2)ccc1OC12CCCN(CC1)C2 (stereo not drawn),-2.87%
13,CN(Cc1ccccc1CN1CCCC1)C(=O)c1c(O)cccc1O,-5.84%
14,CN(Cc1ccccn1)C(=O)c1cc(CN2CCC(O)CC2)on1,0.852%
15,CCn1c(CN(C)C)nnc1C1CCN(Cc2cnc(C)nc2)CC1,4.6%
16,Cc1ccc2c(c1)SCC(=O)N2CC(=O)N1CCCC1c1nccs1 (stereo not drawn),12.4%
17,O=C(O)[C@@H]1CN(C(=O)CCCc2ccc(F)cc2)C[C@H]1C1CC1,0.832%
18,Cc1cnn(C(C)C2CC2)c1NC(=O)c1ncccc1O (stereo not drawn),7.4%
19,CCN(C)CC(=O)N1CCc2nc(NC)nc(C(=O)N3CCCC3)c2C1,-120%
20,Cc1ccccc1N1CCCN(C(=O)c2nn(C)cc2Cl)CC1,-4.78%
21,O=C1CCNC(=O)N1CC(=O)N1CCC1c1ccc(F)cc1 (stereo not drawn),7.46%

row,Compound,cytotoxicity at 10 µM
1,CNc1nc(C)c(C(=O)N2CCCCC2CCc2ccccc2)s1 (stereo not drawn),2.24%
2,Cn1cc(Cl)c(C(=O)N2CCCN(C3Cc4ccccc4C3)CC2)n1,-4.86%
3,Cc1cccnc1CC(C)N(C)C(=O)c1ccoc1C (stereo not drawn),-12.6%
4,COCCN1CCC(CN(CC2CCCO2)C(=O)CCNC(C)=O)CC1 (stereo not drawn),-5.99%
5,Cc1ccc(C(=O)N2CCN(S(C)(=O)=O)CC2)cc1N1CCNC1=O,-5.07%
6,COCCN(C)C[C@@H]1CN(C(=O)c2ccoc2)C[C@@H]1CO,-18.4%
7,COCCCNC(=O)CN(C)C1CCCN(c2cccnn2)C1 (stereo not drawn),-2.51%
8,Cc1ccsc1CNC(=O)N(C)Cc1cnn(C)c1,-6.25%
9,CN1CCOC(CN(C(=O)CCCn2cccn2)c2nccs2)C1 (stereo not drawn),-22.7%
10,CN1CC(C(=O)Nc2ccc(OCC(F)(F)C(F)F)nc2)CC1=O (stereo not drawn),-8.64%
11,CC(C)(C(N)=O)N1CCN(C(=O)c2ccn(-c3cccc(Cl)c3)n2)CC1,-13.3%
12,Cc1cnn(CC(=O)N2CCCN(c3ncccc3C#N)CC2)c1,-4.37%
13,O=C(NCCOC1CCCCC1)c1ccc(-c2ccco2)[nH]c1=O,-8.08%
14,CN(Cc1cccc(F)c1)C(=O)CN1CCOC(Cn2cccn2)C1 (stereo not drawn),-8.21%
15,COCCNc1cc(C2CCCNC2)ccn1 (stereo not drawn),-7.17%
16,CCOC(=O)[C@]12CCCN(Cc3nccs3)C[C@H]1CN(CCOC)C2,1.36%
17,CN1[C@@H](C(=O)NCC2CC2)C[C@H]2CN(Cc3ccsc3)C[C@H]21,-0.213%
18,CCNc1nc2cn(-c3ccc(CC)cc3)c(=O)c-2c[nH]1,-3.31%
19,CNc1nc2cn(Cc3ccc(Cl)cc3)c(=O)c-2c[nH]1,8.93%
20,COC1C[C@@H]2CN(C(=O)c3cc4cccc(F)c4[nH]3)C[C@@H]2C1 (stereo partly drawn),1.51%
